The target in series [1] is Histamine H3 receptor (Rattus norvegicus, UniProt Q9QYN8). The series is described as follows: Displacement of [3H]NAMH from rat histamine H3 receptor. A digest of the protocol: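 Radioligand binding with [3H]NAMH in membranes from cells transfected with human or rat H3 receptor. Ki values averaged from at least two determinations; assay-to-assay variation typically within 2.5-fold.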
(In general: Loss of bound radioactivity is the signal in a displacement assay; it reports binding, not function.)

A short description of series [2]: Drug uptake in rat brain at 10 mg/kg, ip measured after 1 hr. The arrangement: dose 10 mg/kg, route intraperitoneal. Format: ADME, organism-based. The following applies: read-out: Drug uptake. A digest of the protocol: (§1)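 Male-unspecified rats dosed 10 mg/kg ip in 0.5% methylcellulose, 0.2% Tween 80 in water; brain concentration (ng/g) measured at 1, 4, 6 and 24 h post dose. Brain-to-plasma ratio taken at 1 h.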

The nature of series [3]: Drug uptake in rat brain at 10 mg/kg, ip measured after 4 hrs. Conditions: read-out: Drug uptake. The arrangement: dose 10 mg/kg, route intraperitoneal. Format: ADME, organism-based. The method, boiled down: as §1
A short description of series [4]: Drug uptake in rat brain at 10 mg/kg, ip measured after 6 hrs. Format: ADME, organism-based. The arrangement: dose 10 mg/kg, route intraperitoneal. The following applies: read-out: Drug uptake. The method, boiled down:
as §1

Series [5] relates to Brain. Briefly: Drug uptake in rat brain at 10 mg/kg, ip measured after 24 hrs. Type of series: ADME, organism-based. More on the design: dose 10 mg/kg, route intraperitoneal. Conditions: in vivo. The method, boiled down: as §1
The target in series [6] is Histamine H3 receptor (Homo sapiens, UniProt Q9Y5N1). The series is described as follows: Displacement of [3H]NAMH from human histamine H3 receptor.
Histamine H3 receptor (Homo sapiens, UniProt Q9Y5N1), sequence (Q9Y5N1 whole entry): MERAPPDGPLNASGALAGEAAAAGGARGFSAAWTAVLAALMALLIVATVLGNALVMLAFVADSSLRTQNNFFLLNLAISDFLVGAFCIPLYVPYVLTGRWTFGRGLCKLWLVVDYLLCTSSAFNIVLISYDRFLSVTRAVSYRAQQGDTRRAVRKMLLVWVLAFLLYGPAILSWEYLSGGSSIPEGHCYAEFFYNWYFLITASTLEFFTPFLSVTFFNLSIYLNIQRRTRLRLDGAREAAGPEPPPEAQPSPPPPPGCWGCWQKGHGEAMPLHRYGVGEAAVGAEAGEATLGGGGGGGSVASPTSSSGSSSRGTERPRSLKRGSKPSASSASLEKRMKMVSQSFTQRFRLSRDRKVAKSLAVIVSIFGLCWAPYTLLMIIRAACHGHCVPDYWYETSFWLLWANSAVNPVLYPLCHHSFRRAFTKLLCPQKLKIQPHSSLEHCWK
Series [7] is described as follows: Aqueous solubility of the compound at pH 7.4. The following applies: aqueous medium. Type of series: physicochemical.
Series [8] addresses Sigma non-opioid intracellular receptor 1 (Homo sapiens) (UniProt Q99720). Briefly: Inhibition of human sigma 1 receptor at 10 uM. The method, boiled down:
(§2)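 Selectivity panel of 70 GPCRs, ion channels and enzymes run by a contract screening service; percent inhibition at 10 µM test concentration.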

Series [9] deals with Nischarin (Rattus norvegicus) (UniProt Q4G017). Briefly: Inhibition of rat imidazoline I2 receptor at 10 uM. A digest of the protocol:
as §2

Series [10] concerns the target T1, Cytochrome P450 1A2 (Homo sapiens, UniProt P05177).
T1 sequence (P05177 whole entry): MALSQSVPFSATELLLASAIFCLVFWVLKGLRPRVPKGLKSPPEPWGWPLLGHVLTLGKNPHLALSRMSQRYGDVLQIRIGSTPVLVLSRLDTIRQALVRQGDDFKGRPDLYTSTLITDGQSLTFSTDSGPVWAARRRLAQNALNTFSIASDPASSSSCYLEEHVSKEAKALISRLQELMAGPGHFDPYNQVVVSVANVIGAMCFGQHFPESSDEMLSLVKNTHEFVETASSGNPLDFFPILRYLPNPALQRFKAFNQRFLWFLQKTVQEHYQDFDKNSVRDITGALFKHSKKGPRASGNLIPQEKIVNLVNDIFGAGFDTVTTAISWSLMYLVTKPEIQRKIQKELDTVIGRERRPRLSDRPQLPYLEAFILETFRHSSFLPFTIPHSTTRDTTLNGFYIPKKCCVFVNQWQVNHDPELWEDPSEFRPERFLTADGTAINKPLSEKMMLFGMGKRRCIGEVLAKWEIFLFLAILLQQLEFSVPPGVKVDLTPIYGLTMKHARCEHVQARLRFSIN
Briefly: Inhibition of CYP1A2. Format: ADME.

The target in series [11] is Cytochrome P450 2C9 (Homo sapiens, UniProt P11712). The series is described as follows: Inhibition of CYP2C9. Format: ADME.
Cytochrome P450 2C9, sequence (P11712 whole entry): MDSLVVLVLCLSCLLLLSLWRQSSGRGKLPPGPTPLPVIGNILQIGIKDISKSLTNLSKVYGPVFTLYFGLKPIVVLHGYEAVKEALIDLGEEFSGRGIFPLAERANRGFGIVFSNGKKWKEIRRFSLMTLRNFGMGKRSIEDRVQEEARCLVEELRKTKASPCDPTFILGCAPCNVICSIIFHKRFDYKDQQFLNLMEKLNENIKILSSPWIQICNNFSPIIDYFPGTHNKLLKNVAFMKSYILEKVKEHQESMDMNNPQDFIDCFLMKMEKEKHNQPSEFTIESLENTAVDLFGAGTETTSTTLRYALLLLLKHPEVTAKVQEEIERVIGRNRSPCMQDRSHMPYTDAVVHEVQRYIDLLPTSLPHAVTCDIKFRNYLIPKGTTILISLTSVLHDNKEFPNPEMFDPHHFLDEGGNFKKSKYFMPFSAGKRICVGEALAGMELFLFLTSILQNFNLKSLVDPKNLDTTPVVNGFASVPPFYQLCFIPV
Series [12] addresses Cytochrome P450 2C19 (Homo sapiens, UniProt P33261). The series is described as follows: Inhibition of CYP2C19. Type of series: ADME.
In series [13] the target is Cytochrome P450 2D6 (Homo sapiens, UniProt P10635). The series is described as follows: Inhibition of CYP2D6. Type of series: ADME.
Cytochrome P450 2D6, sequence (P10635 whole entry): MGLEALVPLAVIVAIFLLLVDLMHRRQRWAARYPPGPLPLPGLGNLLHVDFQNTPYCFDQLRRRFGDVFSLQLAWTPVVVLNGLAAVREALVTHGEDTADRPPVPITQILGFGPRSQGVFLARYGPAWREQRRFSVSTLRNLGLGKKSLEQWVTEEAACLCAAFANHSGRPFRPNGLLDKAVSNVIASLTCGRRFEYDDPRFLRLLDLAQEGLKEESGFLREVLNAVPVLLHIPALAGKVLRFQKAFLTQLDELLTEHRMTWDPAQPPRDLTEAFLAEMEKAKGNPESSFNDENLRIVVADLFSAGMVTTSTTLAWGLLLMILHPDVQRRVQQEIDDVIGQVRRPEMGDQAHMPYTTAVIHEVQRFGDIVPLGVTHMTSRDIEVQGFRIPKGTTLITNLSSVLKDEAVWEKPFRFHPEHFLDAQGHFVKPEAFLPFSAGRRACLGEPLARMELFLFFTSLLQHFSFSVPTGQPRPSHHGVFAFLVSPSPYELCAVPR
The target of series [14] is Cytochrome P450 3A4 (Homo sapiens, UniProt P08684). Briefly: Inhibition of CYP3A4. Type of series: ADME.
Cytochrome P450 3A4, sequence (P08684 whole entry): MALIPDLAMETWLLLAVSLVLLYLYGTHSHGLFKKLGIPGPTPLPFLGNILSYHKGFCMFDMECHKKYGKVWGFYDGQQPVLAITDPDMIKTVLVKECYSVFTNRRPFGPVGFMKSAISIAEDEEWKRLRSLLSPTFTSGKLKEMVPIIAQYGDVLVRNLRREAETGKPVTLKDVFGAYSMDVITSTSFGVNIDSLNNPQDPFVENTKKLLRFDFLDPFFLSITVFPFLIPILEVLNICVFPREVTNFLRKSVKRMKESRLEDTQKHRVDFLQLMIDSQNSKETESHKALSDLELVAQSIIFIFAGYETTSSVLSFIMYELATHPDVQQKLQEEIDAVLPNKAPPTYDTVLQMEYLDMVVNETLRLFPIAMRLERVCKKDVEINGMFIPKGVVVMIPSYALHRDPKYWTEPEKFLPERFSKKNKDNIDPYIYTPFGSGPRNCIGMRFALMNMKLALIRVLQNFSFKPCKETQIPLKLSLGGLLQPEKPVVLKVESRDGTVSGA
Series [15] deals with Rattus norvegicus. The series is described as follows: AUC (0 to 6 hrs) in rat at 5 mg/kg, po. Type of series: ADME, organism-based, Plasma. More on the design: time < 6 hr, dose 5 mg/kg, route oral. The following applies: in vivo.
A short description of series [16]: Oral bioavailability in rat at 5 mg/kg. Format: ADME, organism-based. The following applies: in vivo. A digest of the protocol: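 Rats received 5 mg/kg po in 50% Tween 80, 40% propylene carbonate and 10% propylene glycol. The iv comparison dose was formulated in 3% DMSO, 30% solutol and 67% phosphate-buffered saline.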
Series [17] can be described thus: Ratio of drug uptake in rat brain to plasma at 10 mg/kg, ip measured after 1 hr. The following applies: read-out: BPR. Format: ADME, organism-based. More on the design: dose 10 mg/kg, route intraperitoneal. A digest of the protocol:
as §1

Series [18] concerns Rattus norvegicus. Briefly: Effect on sleep-awake cycle in ip dosed EEG/EMG Sprague-Dawley rat model assessed as wake promotion after 4 hrs. Type of series: functional, organism-based.
Series [19] has as its system Rattus norvegicus. The series is described as follows: Effect on sleep-awake cycle in ip dosed EEG/EMG Sprague-Dawley rat model assessed as wake promotion time at 10 mg/kg, ip (reference value: 101 +/- 7 mins). Conditions: route intraperitoneal. Format: functional.
Series [20] deals with Rattus norvegicus. Briefly: Effect on sleep-awake cycle in ip dosed EEG/EMG Sprague-Dawley rat model assessed as wake promotion time at 30 mg/kg, ip (reference value: 101 +/- 7 mins). Type of series: functional. Conditions: route intraperitoneal.
The subject of series [21] is Rattus norvegicus. The series is described as follows: Effect on sleep-awake cycle in ip dosed EEG/EMG Sprague-Dawley rat model assessed as wake promotion time at 60 mg/kg, ip (reference value: 101 +/- 7 mins). Type of series: functional. Conditions: route intraperitoneal.
Series [22] has as its system Rattus norvegicus. Briefly: Effect on sleep-awake cycle in EEG/EMG Sprague-Dawley rat model assessed as wake promotion at 60 mg/kg, ip after 4 hrs. Format: functional. The following applies: route intraperitoneal.
The test system of series [23] is Rattus norvegicus. The series is described as follows: Effect on sleep-awake cycle in EEG/EMG Sprague-Dawley rat model assessed as wake promotion at 60 mg/kg, ip after 4 hrs relative to control. Type of series: functional. Conditions: route intraperitoneal. The method, boiled down: (§3)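 Male Sprague Dawley rats were surgically implanted for chronic EEG and EMG recording and dosed ip at 10, 30 or 60 mg/kg or with vehicle. Line 2 is read as cumulative time awake over 4 h post-dose (4 h AUC), or percent time awake. Line 1 is theta-range EEG power (~6–9 Hz, FFT amplitude) at 1 h. n = 7-8/group; Dunnett's test versus vehicle.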

Series [24] deals with Rattus norvegicus. Briefly: Effect on sleep-awake cycle in EEG/EMG Sprague-Dawley rat model assessed as increase in slow-wave sleep at 30 mg/kg, ip after 4 hrs. More on the design: dose 30 mg/kg. Type of series: functional, organism-based.
In series [25] the test system is Rattus norvegicus. Briefly: Effect on sleep-awake cycle in EEG/EMG Sprague-Dawley rat model assessed as increase in slow-wave sleep at 60 mg/kg, ip after 4 hrs. Format: functional, organism-based. More on the design: dose 60 mg/kg.
The test system of series [26] is Rattus norvegicus. Briefly: Effect on sleep-awake cycle in EEG/EMG Sprague-Dawley rat model assessed as increase in rapid eye movement sleep at 30 mg/kg, ip after 4 hrs. Type of series: functional, organism-based. More on the design: dose 30 mg/kg.
Series [27] relates to Rattus norvegicus. Briefly: Effect on sleep-awake cycle in EEG/EMG Sprague-Dawley rat model assessed as increase in rapid eye movement sleep at 60 mg/kg, ip after 4 hrs. Type of series: functional, organism-based. More on the design: dose 60 mg/kg.
Series [28] deals with Rattus norvegicus. Briefly: Effect on sleep-awake cycle in EEG/EMG Sprague-Dawley rat model assessed as sleep rebound at 10 to 60 mg/kg, ip up to 22 hrs. Format: functional, organism-based.
For series [29], the system named is Rattus norvegicus. Briefly: Toxicity in EEG/EMG Sprague-Dawley rat model assessed as adverse EEG activity at 10 to 60 mg/kg, ip. Format: organism-based. The arrangement: dose 10-60 mg/kg, route intraperitoneal. The following applies: in vivo.
In series [30] the test system is Rattus norvegicus. The series is described as follows: Effect on sleep-awake cycle in EEG/EMG Sprague-Dawley rat model assessed as increase in EEG theta range at 30 to 60 mg/kg, ip after 1 hr. Format: functional. Conditions: dose mg/kg 30-60; route intraperitoneal. A digest of the protocol:
as §3

Series [31] concerns Rattus norvegicus. Briefly: Effect on sleep-awake cycle in EEG/EMG Sprague-Dawley rat model assessed as change in EEG theta frequency at 30 to 60 mg/kg, ip after 1 hr. Type of series: functional, organism-based.
Series [32] can be described thus: Half life in human liver microsomes. Format: ADME, Microsome.
Series [33] can be described thus: Half life in rat liver microsomes. Format: ADME, Microsome.
A short description of series [34]: Half life in dog liver microsomes. Format: ADME, Canis lupus familiaris, Microsome. For orientation: Liver microsomes are vesicles of endoplasmic reticulum, rich in cytochrome P450 enzymes.
Series [35] in a line: Half life in mouse liver microsomes. Type of series: ADME, Microsome.

Activity calls are given as the source filed them. The rule behind the calls is not given here.

Histamine H3 receptor (Rattus norvegicus, UniProt Q9QYN8), sequence (Q9QYN8 whole entry): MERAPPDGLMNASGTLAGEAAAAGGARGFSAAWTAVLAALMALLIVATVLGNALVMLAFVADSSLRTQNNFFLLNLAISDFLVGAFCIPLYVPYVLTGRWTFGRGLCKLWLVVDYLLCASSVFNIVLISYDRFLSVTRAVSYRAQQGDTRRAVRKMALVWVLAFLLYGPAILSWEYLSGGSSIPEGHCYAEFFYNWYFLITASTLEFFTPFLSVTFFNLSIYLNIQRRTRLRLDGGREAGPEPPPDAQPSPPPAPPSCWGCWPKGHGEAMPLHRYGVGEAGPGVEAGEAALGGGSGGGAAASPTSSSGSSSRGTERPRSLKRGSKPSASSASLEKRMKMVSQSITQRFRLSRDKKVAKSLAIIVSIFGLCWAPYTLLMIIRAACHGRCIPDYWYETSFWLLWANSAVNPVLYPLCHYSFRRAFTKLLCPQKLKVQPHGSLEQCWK
Cytochrome P450 2C19, sequence (P33261 whole entry): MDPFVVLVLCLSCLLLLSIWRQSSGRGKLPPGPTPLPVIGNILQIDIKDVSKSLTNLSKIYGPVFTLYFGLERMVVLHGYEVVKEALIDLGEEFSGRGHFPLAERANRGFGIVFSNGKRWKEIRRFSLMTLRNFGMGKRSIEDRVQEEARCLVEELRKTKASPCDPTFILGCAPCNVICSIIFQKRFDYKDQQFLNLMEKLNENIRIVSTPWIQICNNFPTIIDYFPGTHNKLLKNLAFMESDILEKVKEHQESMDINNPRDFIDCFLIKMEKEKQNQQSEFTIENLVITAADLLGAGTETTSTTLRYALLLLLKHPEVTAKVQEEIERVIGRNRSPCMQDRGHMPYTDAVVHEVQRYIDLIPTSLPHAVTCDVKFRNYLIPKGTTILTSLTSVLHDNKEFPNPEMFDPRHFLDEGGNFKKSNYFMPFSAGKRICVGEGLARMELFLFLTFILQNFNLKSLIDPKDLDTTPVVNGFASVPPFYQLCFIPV
Sigma non-opioid intracellular receptor 1 (Homo sapiens), sequence (Q99720 whole entry): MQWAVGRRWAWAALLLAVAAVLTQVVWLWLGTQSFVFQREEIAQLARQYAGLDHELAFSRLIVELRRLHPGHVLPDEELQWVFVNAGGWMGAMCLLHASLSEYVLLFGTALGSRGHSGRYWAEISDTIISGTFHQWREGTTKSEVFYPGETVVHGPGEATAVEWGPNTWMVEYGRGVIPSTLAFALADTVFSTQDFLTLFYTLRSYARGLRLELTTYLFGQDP
Nischarin (Rattus norvegicus), sequence (Q4G017 whole entry): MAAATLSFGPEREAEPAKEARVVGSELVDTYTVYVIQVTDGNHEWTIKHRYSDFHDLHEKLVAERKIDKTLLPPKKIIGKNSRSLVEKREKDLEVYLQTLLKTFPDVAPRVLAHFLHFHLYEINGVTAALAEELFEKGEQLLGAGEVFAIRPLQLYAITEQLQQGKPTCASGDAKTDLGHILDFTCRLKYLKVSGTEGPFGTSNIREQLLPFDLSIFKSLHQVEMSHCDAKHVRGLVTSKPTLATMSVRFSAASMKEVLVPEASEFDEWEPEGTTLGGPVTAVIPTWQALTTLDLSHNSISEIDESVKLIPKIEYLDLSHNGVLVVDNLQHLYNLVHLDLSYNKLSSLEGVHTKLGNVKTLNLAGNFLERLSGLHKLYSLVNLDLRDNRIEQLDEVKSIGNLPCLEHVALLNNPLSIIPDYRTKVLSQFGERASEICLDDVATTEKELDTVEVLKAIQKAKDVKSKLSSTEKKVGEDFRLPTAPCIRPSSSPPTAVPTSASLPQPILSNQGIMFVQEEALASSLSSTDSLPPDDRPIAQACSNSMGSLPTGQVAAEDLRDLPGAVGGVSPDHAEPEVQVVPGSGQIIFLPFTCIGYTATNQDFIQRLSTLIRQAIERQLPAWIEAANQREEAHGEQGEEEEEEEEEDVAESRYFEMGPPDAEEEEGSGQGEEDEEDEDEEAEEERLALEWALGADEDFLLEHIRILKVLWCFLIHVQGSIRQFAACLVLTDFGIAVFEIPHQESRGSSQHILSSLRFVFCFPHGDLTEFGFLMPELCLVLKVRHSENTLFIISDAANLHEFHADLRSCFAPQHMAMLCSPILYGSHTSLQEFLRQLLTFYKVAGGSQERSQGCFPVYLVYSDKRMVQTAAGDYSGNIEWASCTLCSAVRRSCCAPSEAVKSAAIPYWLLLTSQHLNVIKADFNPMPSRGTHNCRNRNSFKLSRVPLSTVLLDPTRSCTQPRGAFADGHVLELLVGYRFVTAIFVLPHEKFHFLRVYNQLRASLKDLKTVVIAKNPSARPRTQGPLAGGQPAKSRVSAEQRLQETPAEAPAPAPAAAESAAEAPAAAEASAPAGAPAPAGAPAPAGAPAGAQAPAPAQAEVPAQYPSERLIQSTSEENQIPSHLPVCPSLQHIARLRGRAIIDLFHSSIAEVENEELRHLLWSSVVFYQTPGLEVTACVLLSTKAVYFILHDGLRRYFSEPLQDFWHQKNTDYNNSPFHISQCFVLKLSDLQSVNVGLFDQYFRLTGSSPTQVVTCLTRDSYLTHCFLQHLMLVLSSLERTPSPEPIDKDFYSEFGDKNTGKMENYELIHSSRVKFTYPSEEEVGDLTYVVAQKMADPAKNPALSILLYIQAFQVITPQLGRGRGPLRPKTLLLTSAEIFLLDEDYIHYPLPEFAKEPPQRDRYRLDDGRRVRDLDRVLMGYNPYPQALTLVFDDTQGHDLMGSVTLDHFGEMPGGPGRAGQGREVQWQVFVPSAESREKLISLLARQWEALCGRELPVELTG

With `CC1CCCN1CCCOc1ccc(C(=O)CN2CCOCC2)cc1` (racemic), the Ki in series [1] came out at 56 nM. In series [2], the concentration at 1 h is 3930 ng/g. Besides, the concentration at 4 h in series [3] turned out to be 1610 ng/g. Moreover, the concentration at 6 h in series [4] amounted to 955 ng/g. In addition, the Drug uptake result in series [5] is reported as “Not Active”.

As to `O=C(CN1CCCCC1)c1ccc(OCCCN2CCCC2)cc1`, the inhibition constant (Ki) was 174 nM in [1] and 32 nM in series [6].

Take `C[C@@H]1CCCN1CCCOc1ccc(C(=O)CN2CCOCC2)cc1`: in series [1], the Ki was determined as 50 nM. In series [7], this compound registered a solubility of more than 145 µg/mL. For the same compound, the inhibition is 78% in series [8] and 67% in series [9]. Further, the IC50 in series [10], in series [11], in series [12], in series [13] and in series [14] was more than 30 µM throughout. The compound further gave an area under the curve (AUC) in series [15] of 109 ng·h/mL. Moreover, in series [16], the bioavailability is 14%. In addition, the concentration at 1 h in series [2] amounted to 3770 ng/g. In addition, the Kp at 1 h in series [17] came to 30.7. Also, the Activity result in series [18] was “Dose-dependent effect”; in series [22], 93%; in series [29], “Non-toxic”. The Time in [19] stood at 118 min; in [20] it was 163 min; in series [21] it was 222 min. Moreover, the “fold change (FC)” value in [23] was determined as 2.2; in series [30] it was 2. The outcome in series [24], in [25], in series [26] and in series [27] was Active. In addition, the result in series [28] and in series [31] was inactive.

In the case of `C[C@@H]1CCCN1CCCOc1ccc(C(=O)C(C)(C)N2CCOCC2)cc1`, the half-life in series [32] is 8 min; in series [33], 9 min; in series [34], 10 min; in [35] it was more than 40 min. Besides, the Ki in [1] stood at 33 nM; in series [6], 9 nM.

For the compound `Cc1cc(OCCCN2CCC[C@H]2C)ccc1C(=O)CN1CCOCC1`, the inhibitory constant (Ki) was 244 nM in series [1] and 19 nM in [6].

Turning to `C[C@@H]1CN(CC(=O)c2ccc(OCCCN3CCC[C@H]3C)cc2)C[C@H](C)O1`, the figures for the inhibitory constant (Ki) in [1] and in [6] were 78 nM and 10 nM, respectively.

With `O=C(CN1CCOCC1)c1ccc(OCCCN2CCCCC2)cc1`, the values for the Ki in series [1] and in [6] were 440 nM and 66 nM, respectively.

On to `COC[C@@H]1CCCN1CCCOc1ccc(C(=O)CN2CCOCC2)cc1`, for which the Ki in [1] and in series [6] was more than 3000 nM in each case.

For the compound `CC1(C)CCCN1CCCOc1ccc(C(=O)CN2CCOCC2)cc1`, the Ki in [1] and in series [6] was more than 1000 nM in each case.

Turning to `COC[C@H]1CCCN1CCCOc1ccc(C(=O)CN2CCOCC2)cc1`, the Ki in series [1] is more than 3000 nM; in [6], 1170 nM.

In [1], `C[C@H]1CCCN1CCCOc1ccc(C(=O)CN2CCOCC2)cc1` displayed a Ki of 885 nM.

For the compound `CC(C(=O)c1ccc(OCCCN2CCC[C@H]2C)cc1)N1CCOCC1` (stereo partly specified), the half-life in series [32], in [33], in series [34] and in series [35] was more than 40 min throughout. The Ki in [1] was 105 nM; in series [6], 8 nM.

In the case of `O=C(CN1CCOCC1)c1ccc(OCCCN2CCCC2)cc1`, the Ki in series [1] was 594 nM; in series [6] it was 106 nM.

The term Ki denotes a dissociation constant, usually derived from enzyme kinetics or from competition with a known ligand. Low readings indicate tighter binding, high ones weaker binding. By solubility is commonly meant the dissolved amount per volume that the medium holds. A high value points to much dissolved substance. Broadly, the inhibition is the share of the control response that was lost under treatment. The IC50 is the concentration at which inhibition is half-maximal. Read a high IC50 as a need for much substance. In general, AUC refers to the area under the concentration-time curve, a measure of exposure. A higher AUC goes with high exposure. One may read the bioavailability as the share of a dose that reaches the circulation, judged against a reference dose that is usually intravenous. One may read the half-life as how long it takes for the measured level to halve.

For the origin of these results see ChEMBL document CHEMBL1949633, “Novel morpholine ketone analogs as potent histamine H3 receptor inverse agonists with wake activity” (Bioorg Med Chem Lett, 2012).
